Laboratory results from ChEMBL document CHEMBL1140227, “Histone deacetylase inhibitors through click chemistry” (J Med Chem, 2008).

How the values were obtained:
Type in all cases: functional
[1] = tested on: NCI-H522; assay: Growth inhibition of human NCI-H522 cells at 10 uM relative to control; details: values are per cent of control
How it was run: (§1)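 Single-dose preliminary screen in the NCI human cancer cell line panel, run by the NIH. Percent inhibition of cell line growth was calculated by comparison with untreated samples.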

[2] = tested on: OVCAR-4; assay: Growth inhibition of human OVCAR4 cells at 10 uM relative to control; details: values are per cent of control; how it was run: as §1
[3] = tested on: SNB-75; assay: Growth inhibition of human SNB75 cells at 10 uM relative to control; details: values are per cent of control
How it was run: (§2)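 Single-dose NCI human tumour cell line screen, run by the NIH. Percent inhibition of cell line growth was calculated by comparison with untreated samples.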

[4] = tested on: EKVX; assay: Growth inhibition of human EKVX cells at 10 uM relative to control; details: values are per cent of control; how it was run: as §1
[5] = tested on: T47D; assay: Growth inhibition of human T47D cells at 10 uM relative to control; details: values are per cent of control; how it was run: as §2
[6] = tested on: SF-539; assay: Growth inhibition of human SF539 cells at 10 uM relative to control; details: values are per cent of control; how it was run: as §1
[7] = tested on: MOLT-4; assay: Growth inhibition of human MOLT4 cells at 10 uM relative to control; details: values are per cent of control; how it was run: as §1
[8] = cells; details: Homo sapiens, Cancer cell lines
[9] = tested on: Malme-3M; assay: Growth inhibition of human MALME-3M cells at 10 uM relative to control; details: values are per cent of control; how it was run: as §1
[10] = tested on: SK-MEL-2; assay: Growth inhibition of human SK-MEL-2 cells at 10 uM relative to control; details: values are per cent of control; how it was run: as §1
[11] = tested on: HCT-15; assay: Growth inhibition of human HCT15 cells at 10 uM relative to control; details: values are per cent of control; how it was run: as §1
[12] = tested on: NCI/ADR-RES; assay: Growth inhibition of human NCI/ADR-RES cells at 10 uM relative to control; details: values are per cent of control; how it was run: as §1
[13] = tested on: NCI-H226; assay: Growth inhibition of human NCI-H226 cells at 10 uM relative to control; details: values are per cent of control; how it was run: as §1
[14] = tested on: HOP-62; assay: Growth inhibition of human HOP62 cells at 10 uM relative to control; details: values are per cent of control; how it was run: as §1
[15] = tested on: UACC-257; assay: Growth inhibition of human UACC257 cells at 10 uM relative to control; details: values are per cent of control; how it was run: as §2
[16] = tested on: HOP-92; assay: Growth inhibition of human HOP92 cells at 10 uM relative to control; details: values are per cent of control; how it was run: as §1
[17] = tested on: UACC-62; assay: Growth inhibition of human UACC62 cells at 10 uM relative to control; details: values are per cent of control; how it was run: as §2
[18] = tested on: NCI-H322M; assay: Growth inhibition of human NCI-H322M cells at 10 uM relative to control; details: values are per cent of control; how it was run: as §1
[19] = tested on: SK-OV-3; assay: Growth inhibition of human SKOV3 cells at 10 uM relative to control; details: values are per cent of control; how it was run: as §1
[20] = tested on: SW-620; assay: Growth inhibition of human SW620 cells at 10 uM relative to control; details: values are per cent of control; how it was run: as §2
[21] = tested on: A549; assay: Growth inhibition of human A549 cells at 10 uM relative to control; details: values are per cent of control; how it was run: as §1
[22] = tested on: Melanoma cell; assay: cells; details: Homo sapiens
[23] = tested on: SN12C; assay: Growth inhibition of human SN12C cells at 10 uM relative to control; details: values are per cent of control; how it was run: as §1
[24] = tested on: MCF7; assay: Growth inhibition of human MCF7 cells at 10 uM relative to control; details: values are per cent of control; how it was run: as §1
[25] = tested on: LOX IMVI; assay: Growth inhibition of human LOXIMVI cells at 10 uM relative to control; details: values are per cent of control; how it was run: as §1
[26] = tested on: MDA-MB-468; assay: Growth inhibition of human MDA-MB-468 cells at 10 uM relative to control; details: values are per cent of control; how it was run: as §1
[27] = Growth inhibition of human RPMI8266 cells at 10 uM relative to control; details: values are per cent of control; how it was run: as §1
[28] = tested on: SK-MEL-28; assay: Growth inhibition of human SK-MEL-28 cells at 10 uM relative to control; details: values are per cent of control; how it was run: as §1
[29] = tested on: K562; assay: Growth inhibition of human K562 cells at 10 uM relative to control; details: values are per cent of control; how it was run: as §1
[30] = tested on: SK-MEL-5; assay: Growth inhibition of human SK-MEL-5 cells at 10 uM relative to control; details: values are per cent of control; how it was run: as §1
[31] = tested on: HCT-116; assay: Growth inhibition of human HCT116 cells at 10 uM relative to control; details: values are per cent of control; how it was run: as §1
[32] = tested on: 786-0; assay: Growth inhibition of human 786-0 cells at 10 uM relative to control; details: values are per cent of control; how it was run: as §1

`O=C(/C=C/c1cn(CCc2ccccc2)nn1)NO` showed a growth, % of control at 10 µM [1] of 27.7%, a growth, % of control at 10 µM [2] of 77.5% and a growth, % of control at 10 µM [3] of 35.1%. For the same compound, the growth, % of control at 10 µM [4] was 44.6%, the growth, % of control at 10 µM [5] was 32.8% and the growth, % of control at 10 µM [6] was 72.8%. For the same compound, the growth, % of control at 10 µM [7] was 3.77%, the inhibition at 10 µM [8] was 45% and the growth, % of control at 10 µM [9] was 15.9%. It also gave a growth, % of control at 10 µM [10] of 45.8%, a growth, % of control at 10 µM [11] of 75.8% and a growth, % of control at 10 µM [12] of -13.7%. The growth, % of control at 10 µM [13] was 76.5%, the growth, % of control at 10 µM [14] was 13.3% and the growth, % of control at 10 µM [15] was 19.5%. For the same compound, the growth, % of control at 10 µM [16] was -9.64%, the growth, % of control at 10 µM [17] was 18.1% and the growth, % of control at 10 µM [18] was 66%. It also gave a growth, % of control at 10 µM [19] of 57%, a growth, % of control at 10 µM [20] of 31.1% and a growth, % of control at 10 µM [21] of 54.2%. It also gave an inhibition at 10 µM [22] of 33%, a growth, % of control at 10 µM [23] of 64.8% and a growth, % of control at 10 µM [24] of 63.7%. The growth, % of control at 10 µM [25] was 44.9%, the growth, % of control at 10 µM [26] was 56% and the growth, % of control at 10 µM [27] was 1.76%. It also gave a growth, % of control at 10 µM [28] of 42.6%, a growth, % of control at 10 µM [29] of 30.5% and a growth, % of control at 10 µM [30] of 35.5%. It also gave a growth, % of control at 10 µM [31] of 5.49% and a growth, % of control at 10 µM [32] of 26.3%.
